Measured values of several laboratories.
Lines come from different studies, so protocols differ.
ST14: Suppressor of tumorigenicity 14 protein (ST14, Homo sapiens, UniProt Q9Y5Y6)
CDK2 with cyclin A2: Cyclin-dependent kinase 2, with cyclin A2 (CDK2, Homo sapiens, UniProt P24941)

Structure (SMILES) | target | observed | mode | method | concentration | measurement | value
Cc1cc([C@@H](C)Nc2ccccc2C(=O)O)c2nc(N3CCC(F)(F)CC3)c(C#N)c(=O)n2c1 | Mitogen-activated protein kinase 10 (MAPK10, Homo sapiens, UniProt P53779) | binding | – | competition with immobilised ligand | 1 µM | remaining binding | 100%
N=C(N)NCCC[C@H](NC(=O)[C@H](Cc1ccc(C(=O)c2ccccc2)cc1)NC(=O)[C@H](Cc1cscn1)NC(=O)CCc1ccccc1)C(=O)c1nc2ccccc2s1 | ST14 | enzyme activity | inhibitor | – | 0.1 µM | remaining activity | 89%
C=CC(=O)N1CCC(COCC(=O)N2CCN(c3nc(-c4cnc(N)nc4C(F)F)nc(N4CCOC[C@@H]4C)n3)CC2)CC1 | Vascular endothelial growth factor receptor 3 (FLT4, Homo sapiens, UniProt P35916) | binding | – | competition with immobilised ligand | 1 µM | remaining binding | 83%
CNC(=O)c1cc(Oc2ccc(NC(=O)Nc3ccc(Cl)c(C(F)(F)F)c3)cc2)ccn1 | CDK2 with cyclin A2 | enzyme activity | inhibitor | – | 0.1 µM | inhibition | 58.2%
CC(C)C[C@H](NC(=O)[C@H](Cc1cscn1)NC(=O)CCc1ccccc1)C(=O)N[C@@H](CCCNC(=N)N)C(=O)c1nc2ccccc2s1 | ST14 | enzyme activity | inhibitor | – | 0.1 µM | remaining activity | 5%
CC(=O)Nc1c(N)nc(SCC(=O)NN)[nH]c1=O | CDK2 with cyclin A2 | enzyme activity | inhibitor | – | 0.5 µM | inhibition | 53.4%
CC(C)(C)c1ccc(C[C@H](NC(=O)[C@H](Cc2cscn2)NC(=O)CCc2ccccc2)C(=O)N[C@@H](CCCNC(=N)N)C(=O)c2nc3ccccc3s2)cc1 | ST14 | enzyme activity | inhibitor | – | 0.1 µM | remaining activity | 80%
CNc1ncc2c(/C=C/C(=O)N3CCC(OC)CC3)nn(Cc3cccc(C(F)(F)F)c3)c2n1 | ALK tyrosine kinase receptor (ALK, Homo sapiens, UniProt Q9UM73) | enzyme activity | inhibitor | radiometric | 1 µM | remaining activity | 83%
COc1cc(-c2cncc3c2CN(C)Cc2cc(N4CCNCC4)ccc2-3)cc(OC)c1OC | Cyclin-dependent kinase 2, with cyclin A (CDK2, Homo sapiens, UniProt P24941) | enzyme activity | inhibitor | – | 1 µM | remaining activity | 100%
CC(=O)Nc1c(N)nc(SCC(=O)N/N=C/c2ccc([N+](=O)[O-])cc2)[nH]c1=O | CDK2 with cyclin A2 | enzyme activity | inhibitor | – | 0.5 µM | inhibition | 51.5%
